Laboratory results from PMC8091929 (Journal of medicinal chemistry, 2020).
In brackets after ≈: the same amount, converted by molar mass.

Legend:
RNAP holoenzyme = conditions: cited from earlier work
human erythrocytes = experiment: In vitro hemolysis assay; type: cell-based; conditions: 0.1, 1, and 10 μg/mL, 37 °C, 45 min, PBS pH 7.4
Outline: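 Human whole-blood erythrocytes were pelleted at 500g, 4 °C, 5 min, washed in 150 mM NaCl, resuspended in PBS pH 7.4 and diluted 40×. They were mixed 4:1 with drug solution in PBS containing 0.5% DMSO, giving final 0.1, 1 or 10 μg/mL, and held 45 min at 37 °C (n = 6). Controls were 1% v/v Triton X-100 and PBS. After spinning at 500g for 10 min, supernatant A540 was read and % lysis was normalized to the controls.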

[1] = target: E. coli core RNAP with σ^70 (Escherichia coli, UniProt P0A8T7); experiment: In vitro transcription initiation assay; type: biochemical; conditions: σ^70, λ PR promoter template, 26-mer RNA
Chain of E. coli core RNAP with σ^70 (P0A7Z4 whole entry): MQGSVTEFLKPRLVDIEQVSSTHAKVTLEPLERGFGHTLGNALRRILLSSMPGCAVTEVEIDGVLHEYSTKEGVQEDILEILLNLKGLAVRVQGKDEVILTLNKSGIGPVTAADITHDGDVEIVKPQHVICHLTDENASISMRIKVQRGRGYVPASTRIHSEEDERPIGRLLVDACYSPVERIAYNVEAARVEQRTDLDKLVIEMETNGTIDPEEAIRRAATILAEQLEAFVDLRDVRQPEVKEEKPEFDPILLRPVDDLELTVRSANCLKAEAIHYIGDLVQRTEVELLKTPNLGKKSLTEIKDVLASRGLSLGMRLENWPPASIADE
Chain of E. coli core RNAP with σ^70 (P0A8T7 whole entry): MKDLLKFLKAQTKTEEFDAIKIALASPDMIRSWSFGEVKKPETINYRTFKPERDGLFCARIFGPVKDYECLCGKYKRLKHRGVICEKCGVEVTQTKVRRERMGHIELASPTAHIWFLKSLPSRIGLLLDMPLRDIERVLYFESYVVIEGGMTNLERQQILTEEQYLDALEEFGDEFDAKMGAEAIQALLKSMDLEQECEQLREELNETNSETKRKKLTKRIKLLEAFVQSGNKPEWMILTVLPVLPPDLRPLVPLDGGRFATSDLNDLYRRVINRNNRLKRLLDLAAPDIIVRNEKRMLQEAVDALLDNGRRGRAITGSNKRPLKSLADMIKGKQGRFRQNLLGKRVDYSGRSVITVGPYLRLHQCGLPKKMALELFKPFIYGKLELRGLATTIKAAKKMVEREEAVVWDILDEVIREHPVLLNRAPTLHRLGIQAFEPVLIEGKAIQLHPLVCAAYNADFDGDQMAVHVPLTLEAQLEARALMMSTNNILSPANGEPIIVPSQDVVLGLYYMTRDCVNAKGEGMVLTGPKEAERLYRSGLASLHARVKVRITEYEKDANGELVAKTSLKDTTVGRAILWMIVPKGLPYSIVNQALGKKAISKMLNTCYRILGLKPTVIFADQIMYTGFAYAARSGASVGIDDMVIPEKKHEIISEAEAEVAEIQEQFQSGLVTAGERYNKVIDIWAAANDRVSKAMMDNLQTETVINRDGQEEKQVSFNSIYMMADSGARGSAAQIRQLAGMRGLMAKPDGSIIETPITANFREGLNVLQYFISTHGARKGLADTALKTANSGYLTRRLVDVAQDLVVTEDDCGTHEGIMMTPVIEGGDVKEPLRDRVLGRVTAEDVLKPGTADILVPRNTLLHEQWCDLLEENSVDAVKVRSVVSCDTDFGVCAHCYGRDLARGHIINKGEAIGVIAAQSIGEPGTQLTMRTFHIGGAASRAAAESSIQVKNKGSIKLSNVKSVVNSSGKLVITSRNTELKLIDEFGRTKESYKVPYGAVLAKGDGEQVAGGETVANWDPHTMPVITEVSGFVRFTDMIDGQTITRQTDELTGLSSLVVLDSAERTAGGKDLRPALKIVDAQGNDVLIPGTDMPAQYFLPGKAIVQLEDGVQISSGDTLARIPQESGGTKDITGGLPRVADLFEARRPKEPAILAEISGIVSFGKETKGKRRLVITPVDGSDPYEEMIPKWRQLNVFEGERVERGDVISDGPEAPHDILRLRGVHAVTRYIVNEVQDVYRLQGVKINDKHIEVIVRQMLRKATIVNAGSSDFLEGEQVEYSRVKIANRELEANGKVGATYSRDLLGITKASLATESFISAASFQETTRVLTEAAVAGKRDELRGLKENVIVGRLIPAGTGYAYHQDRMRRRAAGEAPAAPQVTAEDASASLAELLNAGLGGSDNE
Chain of E. coli core RNAP with σ^70 (P0A800 whole entry, further chain): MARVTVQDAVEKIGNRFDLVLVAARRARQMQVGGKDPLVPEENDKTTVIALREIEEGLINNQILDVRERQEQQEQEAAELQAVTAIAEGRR
Chain of E. coli core RNAP with σ^70 (P0A8V2 whole entry, further chain): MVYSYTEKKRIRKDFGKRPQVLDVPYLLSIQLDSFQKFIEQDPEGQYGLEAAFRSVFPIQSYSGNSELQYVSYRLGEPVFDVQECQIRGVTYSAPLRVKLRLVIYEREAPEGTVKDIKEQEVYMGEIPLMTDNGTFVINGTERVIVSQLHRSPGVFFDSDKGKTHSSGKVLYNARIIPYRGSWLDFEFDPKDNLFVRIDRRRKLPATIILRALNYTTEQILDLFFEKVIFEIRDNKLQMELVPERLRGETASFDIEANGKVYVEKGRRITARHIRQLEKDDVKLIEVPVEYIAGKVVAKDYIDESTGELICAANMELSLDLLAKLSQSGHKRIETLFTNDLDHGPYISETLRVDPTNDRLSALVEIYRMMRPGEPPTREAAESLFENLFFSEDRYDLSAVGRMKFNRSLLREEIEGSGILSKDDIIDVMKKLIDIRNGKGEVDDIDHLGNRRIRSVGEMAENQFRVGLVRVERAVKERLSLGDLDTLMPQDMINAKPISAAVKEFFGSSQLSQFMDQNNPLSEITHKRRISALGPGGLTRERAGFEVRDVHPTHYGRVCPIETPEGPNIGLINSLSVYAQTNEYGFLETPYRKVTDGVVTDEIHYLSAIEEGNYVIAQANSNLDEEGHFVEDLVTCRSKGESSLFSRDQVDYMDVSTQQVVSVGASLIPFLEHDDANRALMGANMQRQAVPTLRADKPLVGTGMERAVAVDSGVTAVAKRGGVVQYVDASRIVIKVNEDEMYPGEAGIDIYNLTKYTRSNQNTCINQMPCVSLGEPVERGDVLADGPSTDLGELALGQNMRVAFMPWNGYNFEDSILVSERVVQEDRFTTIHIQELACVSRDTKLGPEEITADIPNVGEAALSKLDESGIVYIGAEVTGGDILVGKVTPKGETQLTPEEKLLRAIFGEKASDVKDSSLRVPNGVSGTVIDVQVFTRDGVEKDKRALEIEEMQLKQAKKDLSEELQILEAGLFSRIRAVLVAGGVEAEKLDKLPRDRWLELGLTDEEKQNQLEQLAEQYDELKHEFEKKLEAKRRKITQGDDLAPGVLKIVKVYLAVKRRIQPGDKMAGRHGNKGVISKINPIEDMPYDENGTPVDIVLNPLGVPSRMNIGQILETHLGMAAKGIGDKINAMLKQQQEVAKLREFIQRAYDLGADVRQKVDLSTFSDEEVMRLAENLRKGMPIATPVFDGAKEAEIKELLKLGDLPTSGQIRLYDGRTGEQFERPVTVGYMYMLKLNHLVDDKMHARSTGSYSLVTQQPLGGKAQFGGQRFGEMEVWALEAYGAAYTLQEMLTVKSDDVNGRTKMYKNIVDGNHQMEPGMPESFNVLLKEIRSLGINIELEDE

S. pneumoniae ATCC 49619 = experiment: MIC by broth microdilution; type: cell-based, Streptococcus pneumoniae; conditions: S. pneumoniae ATCC 49619, broth microdilution, 20 h at 37 °C
S. aureus = experiment: Time-kill kinetics, S. aureus; type: cell-based, Staphylococcus aureus; conditions: over 6 h, even at 16 MIC
Outline: (§1)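 S. aureus was grown in MHB; S. agalactiae and S. pneumoniae in BHI with 5% CO₂. Incubation was 37 °C, 200 rpm. Samples taken at 0, 2, 4 and 6 h were serially diluted 10-fold and plated. CFU/mL was counted after overnight incubation at 37 °C, 5% CO₂. Triplicates.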

S. agalactiae (GBS) = experiment: Time-kill kinetics, S. agalactiae; type: cell-based, Streptococcus agalactiae; conditions: over 6 h, even at 16 MIC
Outline: as §1

S. pneumoniae = experiment: Time-kill kinetics, S. pneumoniae; type: cell-based, Streptococcus pneumoniae
Outline: as §1

[2] = tested on: S. pneumoniae ATP production; experiment: ATP production of S. pneumoniae cells; type: cell-based, Streptococcus pneumoniae; conditions: at 1/4 MIC
pneumolysin = experiment: Pneumolysin secretion, Western blot of culture supernatant; type: cell-based, Streptococcus pneumoniae; conditions: overnight culture of S. pneumoniae at 1/2 and 1/4 MIC, versus drug-free control
Outline: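 S. pneumoniae cultured overnight in BHI without agitation, with or without serially diluted test compound; rifampicin and ceftriaxone controls at 2–0.002 μg/mL; 16–20 h. […] Western blot on PVDF, 5% milk/TBST block, rabbit polyclonal anti-pneumolysin 1:1000, overnight at 4 °C.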

[3] = tested on: S. aureus ATCC 29213 cells; experiment: Cell content quantification of major macromolecules; type: cell-based, Staphylococcus aureus; conditions: S. aureus ATCC 29213, 1/4 and 1/8 MIC, versus no-drug control
Outline: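 A master culture of S. aureus ATCC 29213 was inoculated at OD₆₀₀ 0.1 and grown at 37 °C, 200 rpm to OD₆₀₀ 0.2. It was then split into aliquots with test compound or rifampicin at 1/4 and 1/8 MIC, plus an untreated aliquot. Cells were harvested at OD₆₀₀ 0.6 with volumes normalized, then pelleted. DNA, RNA and protein were kit-extracted. DNA and RNA were measured by Qubit BR fluorometric assays and protein by BCA. Triplicates.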

[4] = tested on: B. subtilis BS1048 (RNAP β′-GFP); experiment: Confocal microscopy of RNAP-GFP localization; type: cell-based, Bacillus subtilis; conditions: B. subtilis BS1048, at 1/2 MIC, 15 min
Outline: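 2.5 μL culture placed on fresh 1.2% agarose pad under coverslip; imaged by confocal microscopy (63×/1.3 oil objective, mercury metal halide lamp).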

Gram-positive pathogens = experiment: MIC against other Gram-positive pathogens; type: cell-based
Outline: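 Broth microdilution followed CLSI, in cation-adjusted Mueller–Hinton broth or BHI where indicated. Twofold dilutions ran from 256 to 0.5 μg/mL, with inoculum ~5 × 10⁵ CFU/mL and 20 h incubation at 37 °C. Panel strains were ATCC Gram-positive strains (Enterococcus, S. aureus, streptococci, staphylococci). MIC was the lowest concentration with no visible growth. At least duplicates.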

[5] = Solubility under the conditions of the CH–σ assay; type: physicochemical; conditions: conditions of the CH–σ protein complementation assay

## Nc1ccccc1Sc1ccc(C(=O)c2ccccc2C(=O)O)cc1[N+](=O)[O-] [Compound 1, 2-(4-((2-Aminophenyl)thio)-3-nitrobenzoyl)benzoic acid]
RNAP holoenzyme
  RNAP holoenzyme formation and RNA synthesis in vitro: inhibited

## O=C(O)c1ccccc1C(=O)c1ccc(Sc2ccc(Cl)c(Cl)c2)c([N+](=O)[O-])c1 [Compound 13, 2-(4-((3,4-dichlorophenyl)thio)-3-nitrobenzoyl)benzoic acid]
Human erythrocytes
  hemolytic value (% of lysis): < 10%
[1]
  inhibition of transcription (RNA synthesis) in vitro: inhibited transcription

## O=C(Nc1ccccc1C(=O)O)c1ccc(Sc2ccc(Cl)c(Cl)c2)c([N+](=O)[O-])c1 [Compound 41, 2-(4-((3,4-Dichlorophenyl)thio)-3-nitrobenzamido)benzoic Acid]
S. pneumoniae ATCC 49619
  MIC: lost activity completely

## O=C(O)c1ccccc1NCc1ccc(Sc2ccc(Cl)c(Cl)c2)c([N+](=O)[O-])c1 [Compound 43, 2-((4-((3,4-Dichlorophenyl)thio)-3-nitrobenzyl)amino)benzoic Acid]
Human erythrocytes
  hemolytic value (% of lysis): < 10%

## O=C(O)c1ccc(Cl)c(NCc2ccc(Sc3ccc(Cl)c(Cl)c3)c([N+](=O)[O-])c2)c1 [Compound 45, 4-Chloro-3-((4-((3,4-dichlorophenyl)thio)-3-nitrobenzyl)amino)-benzoic Acid]
Human erythrocytes
  hemolytic value (% of lysis): < 10%

## O=C(O)c1ccc(Cl)cc1NCc1ccc(Sc2ccc(Cl)c(Cl)c2)c([N+](=O)[O-])c1 [Compound 54, 4-Chloro-2-((4-((3,4-dichlorophenyl)thio)-3-nitrobenzyl)amino)-benzoic Acid]
[1]
  inhibition of transcription (RNA synthesis) in vitro: much more potent inhibition
S. aureus
  time-kill profile: largely bacteriostatic
S. agalactiae (GBS)
  time-kill profile: largely bacteriostatic
S. pneumoniae; at 1 MIC
  time-kill profile: largely bacteriostatic
S. pneumoniae; at higher concentrations (4 and 16 MICs)
  decrease in cell count: ca. 2 fold log10 decrease
[2]
  ATP production rate: significant decrease
pneumolysin
  pneumolysin levels in culture supernatant: substantial decrease
[3]
  total RNA levels: reduction
  total levels of DNA: remained mostly unaffected
  total protein levels: Reduction
[4]
  RNAP-GFP localization: delocalization of the fluorescence from the nucleoid
Gram-positive pathogens
  MIC: 1 to 2 µg/mL (≈ 2.07 to 4.13 µM)
[5]
  solubility under the testing conditions: insolubility under the testing conditions

## CO/N=C(\C(=O)N[C@@H]1C(=O)N2C(C(=O)O)=C(CSc3nc(=O)c(O)nn3C)CS[C@H]12)c1csc(N)n1 [ceftriaxone]
pneumolysin
  pneumolysin levels in culture supernatant: increased

## CO[C@H]1/C=C/O[C@@]2(C)Oc3c(C)c(O)c4c(O)c(c(/C=N/N5CCN(C)CC5)c(O)c4c3C2=O)NC(=O)/C(C)=C\C=C\[C@H](C)[C@H](O)[C@@H](C)[C@@H](O)[C@@H](C)[C@H](OC(C)=O)[C@@H]1C [rifampicin, reference compound]
pneumolysin
  pneumolysin levels in culture supernatant: suppressed
[3]
  total RNA levels: reduced
  total levels of DNA: remained mostly unaffected
